Laboratory results as given in article PMC9069315 (Acta Pharmaceutica Sinica. B, 2021).
Numbering of substitutions follows the chain as printed. Several values for one entry are separate records, joined by “and”; a condition that tells them apart may be missing. Equal entries are not always repeated.

Key:
P-glycoprotein (P-gp) = P-glycoprotein (P-gp) (Mus musculus, UniProt P21447); experiment: Effect of P-gp on brain uptake; format: in vivo; conditions: male ICR mice
How it was run: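 Male ICR mice (20 ± 2 g, 4–5 weeks) were given the P-gp inhibitor cyclosporine A 60 min before the radioligand. Radioactivity in brain and blood was measured and the brain-to-blood ratio derived, n = 5–8 per group, means ± SD. Groups were compared by independent two-tailed Student's t test.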

[1] = In vivo metabolic stability in ICR mice; set-up: species or system mouse; conditions: 30 min after injection, radio-HPLC
How it was run: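 ICR mice were injected with radiotracer (0.2 mL, 33.3 MBq). Brain and pancreas were dissected at 30 min, processed, and analysed by radio-HPLC for the intact-tracer fraction versus radioactive metabolites.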

σ2 receptor [2] = molecular target: T1, σ2 receptor (Rattus norvegicus, UniProt Q5U3Y7); experiment: Micro-PET/CT imaging in Sprague-Dawley rats; format: in vivo; conditions: SD rats, CM398 10 μmol/kg 5 min before tracer, after 30 min
T1 sequence (Q5U3Y7 1-176): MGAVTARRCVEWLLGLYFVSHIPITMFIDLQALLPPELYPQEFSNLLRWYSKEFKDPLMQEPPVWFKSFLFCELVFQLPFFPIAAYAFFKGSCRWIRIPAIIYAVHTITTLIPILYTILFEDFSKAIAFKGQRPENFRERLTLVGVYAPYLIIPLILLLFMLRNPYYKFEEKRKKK
How it was run: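 Male SD rats (200 ± 10 g, 6–7 weeks) were injected intravenously with radiotracer, and a dynamic 120-min micro-PET/CT scan followed. Scans were run at baseline or with CM398 (10 μmol/kg) blocking. Whole-brain and regional time–activity curves were expressed as SUV, n = 3 per condition for whole brain; images were summed over 30–45 min.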

σ2 receptors [3] = molecular target: T2, σ2 receptors (Mus musculus, UniProt Q8VD00); experiment: Blocking experiments in male ICR mice; format: in vivo; conditions: 30 min p.i.
T2 sequence (Q8VD00 1-176): T1 sequence (Q5U3Y7 1-176) with V4L, T5A, M26L, L33V, F71L, V105A, I118L, I127V, N136S, F169Y
How it was run: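 Male ICR mice (20 ± 2 g, 4–5 weeks) were pre-dosed 5 min before about 280 kBq of radiotracer, with either unlabeled compound (0.1 mL, 3 μmol/kg) or CM398 (0.1 mL; 3, 5, 10 or 20 μmol/kg). Tissues were taken at 30 min p.i. Brain uptake (% ID/g) and brain-to-blood ratio were compared with unblocked controls.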

σ2 receptors [4] = molecular target: T2, σ2 receptors; experiment: Ex vivo autoradiography in mouse brain; conditions: baseline, 30 min p.i., male ICR mice
[5] = In vitro stability in saline and mouse serum; format: in vitro ADME; conditions: 2 h
σ2 receptor [6] = molecular target: T1, σ2 receptor; conditions: cited from earlier work
[7] = Biodistribution in male ICR mice; format: in vivo, mouse; conditions: i.v.
How it was run: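 Male ICR mice (20 ± 2 g, 4–5 weeks) received the radiotracer, and tissues were sampled at the listed times after injection. Uptake is given as percentage of injected dose per gram of tissue (% ID/g), as means ± SD, n = 5.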

[8] = cyclosporine A 60 min before tracer, 2 min p.i., P < 0.05
[9] = CM398 5 μmol/kg 5 min before tracer
[10] = unlabeled compound 3 μmol/kg 5 min before tracer

P-glycoprotein (P-gp), sequence (P21447 whole entry): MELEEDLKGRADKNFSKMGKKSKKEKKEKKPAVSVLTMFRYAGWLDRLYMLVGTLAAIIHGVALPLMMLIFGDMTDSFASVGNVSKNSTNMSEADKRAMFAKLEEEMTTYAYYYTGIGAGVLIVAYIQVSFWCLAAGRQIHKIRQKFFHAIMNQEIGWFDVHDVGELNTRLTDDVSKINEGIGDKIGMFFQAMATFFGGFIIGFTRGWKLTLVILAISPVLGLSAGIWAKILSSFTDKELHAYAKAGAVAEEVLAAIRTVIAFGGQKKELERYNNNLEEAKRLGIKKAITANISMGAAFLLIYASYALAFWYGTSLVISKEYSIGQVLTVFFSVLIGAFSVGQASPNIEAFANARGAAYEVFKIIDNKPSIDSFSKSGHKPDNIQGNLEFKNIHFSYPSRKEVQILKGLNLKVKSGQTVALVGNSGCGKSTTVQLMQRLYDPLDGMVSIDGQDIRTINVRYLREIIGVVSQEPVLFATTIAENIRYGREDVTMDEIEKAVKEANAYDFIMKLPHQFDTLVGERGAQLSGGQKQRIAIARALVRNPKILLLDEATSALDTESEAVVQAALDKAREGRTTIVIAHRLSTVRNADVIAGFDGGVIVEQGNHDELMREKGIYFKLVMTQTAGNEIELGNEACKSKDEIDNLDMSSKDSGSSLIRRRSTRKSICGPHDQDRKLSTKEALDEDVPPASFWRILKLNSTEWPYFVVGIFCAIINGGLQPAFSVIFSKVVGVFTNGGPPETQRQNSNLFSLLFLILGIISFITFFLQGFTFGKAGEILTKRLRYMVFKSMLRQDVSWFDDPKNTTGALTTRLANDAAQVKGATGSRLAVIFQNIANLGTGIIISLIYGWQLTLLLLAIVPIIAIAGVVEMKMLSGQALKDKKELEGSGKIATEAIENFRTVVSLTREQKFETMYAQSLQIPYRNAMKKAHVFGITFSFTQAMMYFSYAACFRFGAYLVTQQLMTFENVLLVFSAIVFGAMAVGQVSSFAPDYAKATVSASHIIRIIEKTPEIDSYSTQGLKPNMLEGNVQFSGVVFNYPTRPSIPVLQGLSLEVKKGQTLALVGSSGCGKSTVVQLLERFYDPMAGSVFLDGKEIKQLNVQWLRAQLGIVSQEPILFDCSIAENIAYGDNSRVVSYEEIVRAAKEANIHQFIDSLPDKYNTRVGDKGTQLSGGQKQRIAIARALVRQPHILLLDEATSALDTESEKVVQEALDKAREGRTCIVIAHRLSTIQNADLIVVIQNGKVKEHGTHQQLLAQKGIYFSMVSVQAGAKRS

COc1cc2c(cc1OC)CN(CCCCn1ccc3c(OCC[18F])cccc31)C2 [[^18F]9, 1-(4-(5,6-dimethoxyisoindolin-2-yl)butyl)-4-(2-[^18F]fluoroethoxy)-1H-indole]
P-gp substrate (P-glycoprotein (P-gp); cyclosporine A 50 mg/kg 60 min before tracer, 50 mg/kg): moderate P-gp substrates and moderate P-gp substrate and Yes
Increase in brain-to-blood ratio with cyclosporine A (P-glycoprotein (P-gp); [8]): 35%
Increase in initial brain uptake with cyclosporine A (P-glycoprotein (P-gp); [8]): 49%
Change in blood uptake with cyclosporine A (P-glycoprotein (P-gp); cyclosporine A 60 min before tracer, 2 min p.i., P > 0.05): slight increase without significance
Parent compound fraction of radioactivity in brain [1]: ≥ 95%
Parent compound fraction of radioactivity in pancreas ([1]; n = 3): ~10%
Reduction of radiotracer accumulation in the whole-brain (micro-PET) (σ2 receptor [2]): > 60%
Blocking effect of CM398 (5 μmol/kg), Brain (σ2 receptors [3]; [9]): 39%
Blocking effect of CM398 (5 μmol/kg), Brain/Blood (σ2 receptors [3]; [9]): 75%
Self-blocking effect, Brain (σ2 receptors [3]; [10]): 58%
Self-blocking effect, Brain/Blood (σ2 receptors [3]; [10]): 90%
Radioactivity distribution in the mouse brain (ex vivo autoradiography) (σ2 receptors [4]): widely and heterogeneously distributed
RCP after incubation (in vitro stability) ([5]; mouse serum, 37 °C): > 99%
RCP after incubation (in vitro stability) ([5]; saline, ambient temperature): > 99%
Ki (σ2 receptor [6]; read-out: Ki (σ2)): 1.79 ± 0.86 nM
Ki (σ1)/Ki (σ2) (σ2 receptor [6]; subtype selectivity): 207
Blood uptake ([7]; 2 min p.i.): 2.39 ± 0.36 % ID/g
Bone uptake ([7]; 2 min p.i.): 2.59 ± 0.66 % ID/g
Brain uptake ([7]; 2 min p.i.): 4.44 ± 0.59 % ID/g
Brain/Blood ratio ([7]; 2 min p.i.): 1.87 ± 0.13
Heart uptake ([7]; 2 min p.i.): 21.57 ± 1.58 % ID/g
Kidney uptake ([7]; 2 min p.i.): 18.89 ± 2.48 % ID/g
Liver uptake ([7]; 2 min p.i.): 3.24 ± 0.67 % ID/g
Lung uptake ([7]; 2 min p.i.): 108.47 ± 20.11 % ID/g
Muscle uptake ([7]; 2 min p.i.): 4.38 ± 0.99 % ID/g
Pancreas uptake ([7]; 2 min p.i.): 8.74 ± 0.29 % ID/g
Small intestine uptake ([7]; 2 min p.i.): 6.21 ± 0.81 % ID/organ
Spleen uptake ([7]; 2 min p.i.): 5.01 ± 1.80 % ID/g
Stomach uptake ([7]; 2 min p.i.): 1.21 ± 0.14 % ID/organ
Blood uptake ([7]; 15 min p.i.): 0.70 ± 0.08 % ID/g
Bone uptake ([7]; 15 min p.i.): 3.02 ± 0.45 % ID/g
Brain uptake ([7]; 15 min p.i.): 4.95 ± 0.36 % ID/g
Brain/Blood ratio ([7]; 15 min p.i.): 7.2 and 7.21 ± 1.36
Heart uptake ([7]; 15 min p.i.): 11.23 ± 0.91 % ID/g
Kidney uptake ([7]; 15 min p.i.): 18.40 ± 2.45 % ID/g
Liver uptake ([7]; 15 min p.i.): 6.13 ± 0.94 % ID/g
Lung uptake ([7]; 15 min p.i.): 36.37 ± 6.47 % ID/g
Muscle uptake ([7]; 15 min p.i.): 3.74 ± 0.33 % ID/g
Pancreas uptake ([7]; 15 min p.i.): 12.75 ± 2.12 % ID/g
Small intestine uptake ([7]; 15 min p.i.): 7.27 ± 0.88 % ID/organ
Spleen uptake ([7]; 15 min p.i.): 7.51 ± 1.17 % ID/g
Stomach uptake ([7]; 15 min p.i.): 1.52 ± 0.19 % ID/organ
Blood uptake ([7]; 30 min p.i.): 0.48 ± 0.08 % ID/g
Bone uptake ([7]; 30 min p.i.): 4.50 ± 0.38 % ID/g
Brain uptake ([7]; 30 min p.i.): 5.04 ± 0.67 % ID/g
Brain/Blood ratio ([7]; 30 min p.i.): 10.6 and 10.57 ± 1.86 and 10.57
Heart uptake ([7]; 30 min p.i.): 7.55 ± 1.30 % ID/g
Kidney uptake ([7]; 30 min p.i.): 20.61 ± 1.80 % ID/g
Liver uptake ([7]; 30 min p.i.): 8.69 ± 0.44 % ID/g
Lung uptake ([7]; 30 min p.i.): 17.93 ± 2.42 % ID/g
Muscle uptake ([7]; 30 min p.i.): 3.90 ± 0.23 % ID/g
Pancreas uptake ([7]; 30 min p.i.): 18.93 ± 2.95 % ID/g
Small intestine uptake ([7]; 30 min p.i.): 10.80 ± 0.36 % ID/organ
Spleen uptake ([7]; 30 min p.i.): 9.93 ± 1.43 % ID/g
Stomach uptake ([7]; 30 min p.i.): 1.54 ± 0.20 % ID/organ
Blood uptake ([7]; 60 min p.i.): 0.42 ± 0.05 % ID/g
Bone uptake ([7]; 60 min p.i.): 4.64 ± 1.57 % ID/g
Brain uptake ([7]; 60 min p.i.): 4.43 ± 0.39 % ID/g
Brain/Blood ratio ([7]; 60 min p.i.): 10.6 and 10.56 ± 0.83
Heart uptake ([7]; 60 min p.i.): 3.49 ± 0.62 % ID/g
Kidney uptake ([7]; 60 min p.i.): 17.40 ± 3.97 % ID/g
Liver uptake ([7]; 60 min p.i.): 10.97 ± 0.95 % ID/g
Lung uptake ([7]; 60 min p.i.): 9.95 ± 1.62 % ID/g
Muscle uptake ([7]; 60 min p.i.): 3.01 ± 0.51 % ID/g
Pancreas uptake ([7]; 60 min p.i.): 22.66 ± 3.36 % ID/g
Small intestine uptake ([7]; 60 min p.i.): 10.73 ± 1.27 % ID/organ
Spleen uptake ([7]; 60 min p.i.): 11.35 ± 2.85 % ID/g
Stomach uptake ([7]; 60 min p.i.): 1.39 ± 0.27 % ID/organ
Blood uptake ([7]; 120 min p.i.): 0.42 ± 0.03 % ID/g
Bone uptake ([7]; 120 min p.i.): 5.57 ± 0.53 % ID/g
Brain uptake ([7]; 120 min p.i.): 3.41 ± 0.13 % ID/g
Brain/Blood ratio ([7]; 120 min p.i.): 8.11 ± 0.37
Heart uptake ([7]; 120 min p.i.): 2.76 ± 0.41 % ID/g
Kidney uptake ([7]; 120 min p.i.): 12.36 ± 0.81 % ID/g
Liver uptake ([7]; 120 min p.i.): 11.9 ± 1.52 % ID/g
Lung uptake ([7]; 120 min p.i.): 7.53 ± 1.07 % ID/g
Muscle uptake ([7]; 120 min p.i.): 3.01 ± 0.27 % ID/g
Pancreas uptake ([7]; 120 min p.i.): 24.21 ± 1.57 % ID/g
Small intestine uptake ([7]; 120 min p.i.): 10.88 ± 0.38 % ID/organ
Spleen uptake ([7]; 120 min p.i.): 10.51 ± 0.37 % ID/g
Stomach uptake ([7]; 120 min p.i.): 1.22 ± 0.13 % ID/organ
